Values after ≈ are worked out from the molar mass of the structure shown. Active and inactive are the calls of the source. No cut-off for these calls is given here.
Assays:
[1] = Metabolic stability in human liver microsomes assessed as clearance at 1 uM measured for 2 to 60 mins by LC-MS/MS analysis; type: ADME, Microsome; conditions: time 2-60 min
SW480 = experiment: cells; conditions: Homo sapiens, SW480, 144 h
[2] = Cytotoxicity against HMEC cells assessed as cell growth inhibition incubated for 144 hrs by alamarblue staining based assay; type: toxicity; conditions: human
NCI-H358 [3] = experiment: cells; conditions: Homo sapiens, NCI-H358, 144 h
HeLa [4] = experiment: cells; conditions: Homo sapiens, 144 h
HeLa [5] = experiment: Upregulation of OGG1 mRNA level in human HeLa cells at 1 uM incubated for 6 days by qPCR analysis; type: functional, cell-based; conditions: time 6.0 day
[6] = Protein binding in mouse plasma assessed as free fraction; type: ADME, cell-free
[7] = Metabolic stability in Han Wistar rat hepatocytes using well-stirred liver model assessed as maximum bioavailability at 1 uM measured for 2 to 90 mins by LC-MS/MS analysis; type: ADME, Hepatocyte; conditions: time 2-90 min, route po, read-out: Fmax
[8] = Metabolic stability in human liver microsomes assessed as maximum bioavailability at 1 uM measured for 2 to 60 mins by LC-MS/MS analysis; type: ADME, Microsome; conditions: time 2-60 min, read-out: Fmax
HeLa [9] = experiment: Upregulation of OGG1 protein level in human HeLa cells at 1 uM by Western blot analysis; type: functional, cell-based
Method in brief: (§1)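 HeLa cells were treated and probed by Western blot for MTH2, OGG1, MUTYH and MTH1. HSP90 served as loading control.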

[10] = Distribution coefficient, logD of compound at pH 7.5 by HPLC analysis; type: physicochemical; conditions: octanol/water
U2OS [11] = experiment: cells; conditions: Homo sapiens, 144 h
NCI-H358 [12] = experiment: Induction of DNA double strand breaks in human NCI-H358 cells assessed as increase in gamma-H2AX expression at 0.005 to 12 micromol/L incubated for 72 hrs by high content analysis; conditions: NCI-H358, 72 h
U2OS [13] = experiment: Cytotoxicity against human U2OS cells assessed as reduction in cell viability by measuring nuclei count at 30 uM incubated for 72 hrs by high content analysis; type: functional, cell-based
Method in brief: (§2)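 U2OS cells were immunostained for 8-oxo-dG and DNA, then imaged by high content analysis. Average nuclear 8-oxo-dG intensity and average nuclear count were measured together.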

[14] = Metabolic stability in Han Wistar rat hepatocytes using well-stirred liver model assessed as clearance at 1 uM measured for 2 to 90 mins by LC-MS/MS analysis; type: ADME, cell-based, Hepatocyte; conditions: time 2-90 min
NCI-H460 [15] = experiment: cells; conditions: Homo sapiens, NCI-H460, 144 h
MDA-MB-231 = experiment: cells; conditions: Homo sapiens, MDA-MB-231, 144 h
HeLa [16] = experiment: Upregulation of MUTYH protein level in human HeLa cells at 1 uM by Western blot analysis; type: functional, cell-based; method in brief: as §1
MCF7 [17] = experiment: cells; conditions: Homo sapiens, MCF7, 144 h
[18] = Aqueous solubility of compound in pH 6.5; type: physicochemical; conditions: buffer
[19] = Apparent permeability across apical to basolateral side in human Caco-2 cells at 2 uM incubated for 2 hrs by LC/MS/MS analysis; type: ADME, cell-based
HeLa [20] = experiment: Upregulation of MUTYH mRNA level in human HeLa cells at 1 uM incubated for 6 days by qPCR analysis; type: functional, cell-based; conditions: time 6.0 day
A549 = experiment: cells; conditions: Homo sapiens, A549, 144 h
U2OS [21] = experiment: Upregulation of nuclear 8-oxo-dG level in human U2OS cells at 1 to 2 uM incubated for 72 hrs by high content analysis; type: functional, cell-based; conditions: dose 1-2 µM; method in brief: as §2
[22] = Toxicity in NMRI nude mouse assessed as body weight loss upto 250 mg/kg, po qd for 7 days; type: organism-based; conditions: in vivo, 168 h, time 7 day
Method in brief: (§3)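 Female NMRI nude mice received oral doses in PEG/water (80:20), escalated step-wise from 25 to 250 mg/kg over 7 days. Body weight, overt toxicity and mortality were monitored, and observation was extended a further 7 days to catch latent toxicity.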

U2OS [23] = experiment: Effect on nuclear 8-oxo-dG level in human U2OS cells at 10 to 30 uM incubated for 72 hrs by high content analysis; type: functional, cell-based; conditions: dose 10-30 µM; method in brief: as §2
CT26 [24] = experiment: Additive antitumor activity against mouse CT26 cells xenografted in NMRI nude mouse assessed as reduction in tumor growth at 100 mg/kg, po along with radiation treatment measured for 12 days; type: functional, organism-based; conditions: time 12.0 day
CT26 [25] = experiment: Antitumor activity against mouse CT26 cells xenografted in NMRI nude mouse assessed as reduction in tumor weight at 100 mg/kg, po measured for 12 days; type: functional, organism-based; conditions: time 12.0 day
NCI-H358 [26] = experiment: Induction of DNA double strand breaks in human NCI-H358 cells assessed as increase in gamma-H2AX expression at 12.4 uM incubated for 72 hrs by high content analysis; type: functional, cell-based
Method in brief: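 NCI-H358 cells were immunostained for γH2AX and DNA and analysed by high content imaging. The highest concentration tested was 12.4 µM, and EC50 was taken for DSB induction.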

[27] = Toxicity in NMRI nude mouse assessed as drug tolerability at 25 to 250 mg/kg, po qd for 7 days; type: organism-based; conditions: in vivo, 168 h, dose 25-250 mg/kg, time 7 day; method in brief: as §3
CT26 [28] = experiment: Antitumor activity against mouse CT26 cells xenografted in NMRI nude mouse assessed as reduction in tumor volume at 100 mg/kg, po measured for 12 days; type: functional, organism-based; conditions: time 12.0 day
MCF7 [29] = experiment: Inhibition of colony formation of human MCF7 cells at 0.1 to 10 uM measured after 15 days by soft agar assay; type: functional, cell-based; conditions: dose 0.1-10 µM, time 15.0 day
NCI-H460 [30] = experiment: Antitumor activity against human NCI-H460 cells xenografted in NMRI nude mouse assessed as reduction in tumor volume at 100 mg/kg, po measured for 10 days; conditions: time 10.0 day
U2OS [31] = experiment: Effect on nuclear 8-oxo-dG level in human U2OS cells at 10 to 30 uM incubated for 72 hrs in presence of LCS1 by high content analysis; type: functional, cell-based; conditions: dose 10-30 µM
NCI-H460 [32] = experiment: Antitumor activity against human NCI-H460 cells xenografted in NMRI nude mouse assessed as reduction in tumor weight at 100 mg/kg, po measured for 10 days; conditions: time 10.0 day
U2OS [33] = experiment: Upregulation of nuclear 8-oxo-dG level in human U2OS cells at 100 to 300 nM incubated for 72 hrs by high content analysis; type: functional, cell-based; conditions: dose 100-300 nM; method in brief: as §2
U2OS [34] = experiment: Upregulation of nuclear 8-oxo-dG level in human U2OS cells at 2 to 10 uM incubated for 72 hrs by high content analysis; type: functional, cell-based; conditions: dose 2-10 µM; method in brief: as §2

| Structure (SMILES) | CLH [1] [mL/min/kg] | GI50 at 144 h [2] [µM] | Activity (HeLa [5]) | fraction unbound [6] | Fh at 1 µM [7] [%] | Fh at 1 µM [8] [%] | Activity (HeLa [9]) | logD [10] | Activity (U2OS [13]) | CLhep predicted at 1 µM [14] [mL/min/kg] | Activity (HeLa [16]) | solubility [18] [µg/mL] | Papp A→B at 2 h, 2 µM [19] [×10⁻⁶ cm/s] | Activity (HeLa [20]) | also measured |
| --- | --- | --- | --- | --- | --- | --- | --- | --- | --- | --- | --- | --- | --- | --- | --- |
| Nc1nc(NC2CC2)cc(-c2cccc(Cl)c2Cl)n1 | 10.7 | 3.2 | inactive | 0.04 | 54 | 51 | inactive | 2.5 | Active | 32 | inactive | 38 (≈ 129 µM) | 30.7 | inactive | GI50 (SW480): 5.3 µM; GI50 (NCI-H358 [3]): 4.9 µM; GI50 (HeLa [4]): 4.2 µM; GI50 (U2OS [11]): 2.6 µM; EC50 (NCI-H358 [12]): 3.11 µM; GI50 (NCI-H460 [15]): 7.1 µM; GI50 (MDA-MB-231): 6.3 µM; GI50 (MCF7 [17]): 3.5 µM; GI50 (A549): 4 µM |
| CC(C)(C)c1cnc(CSc2cnc(NC(=O)C3CCNCC3)s2)o1 | – | – | – | – | – | – | – | – | – | – | – | – | – | – | Activity (U2OS [21]): Active |
| CCNC(=O)c1cc2c(N3CCOC[C@@H]3C)ccnc2[nH]1 | 4.83 | > 30 | inactive | 0.48 | 87 | 78 | inactive | 1.6 | – | 9 | inactive | 288 (≈ 999 µM) | 14.8 | inactive | Activity [22]: < 10%; Activity (U2OS [23]): inactive; Activity (CT26 [24]): inactive; Activity (CT26 [25]): inactive; Activity (NCI-H358 [26]): inactive; Activity [27]: Non-Toxic; Activity (CT26 [28]): inactive; inhibition (MCF7 [29]): inactive; Activity (NCI-H460 [30]): inactive; Activity (U2OS [31]): inactive; Activity (NCI-H460 [32]): inactive |
| CC[C@@H]1C(=O)N(C)c2cnc(Nc3ccc(C(=O)N[C@H]4CC[C@H](N5CCN(CC6CC6)CC5)CC4)cc3OC)nc2N1C(C)C | – | – | – | – | – | – | – | – | – | – | – | – | – | – | Activity (U2OS [33]): Active |
| Cc1cc(Nc2cc(N3CCN(C)CC3)nc(Sc3ccc(NC(=O)C4CC4)cc3)n2)n[nH]1 | – | – | – | – | – | – | – | – | – | – | – | – | – | – | Activity (U2OS [34]): Active |
| Cc1cccc(-n2ncc(Cl)c(Cl)c2=O)c1 | – | – | – | – | – | – | – | – | Active | – | – | – | – | – | – |

Reference: ChEMBL document CHEMBL5653629, “Novel Class of Potent and Cellularly Active Inhibitors Devalidates MTH1 as Broad-Spectrum Cancer Target” (ACS Chem Biol, 2017)
